From ChEMBL document CHEMBL3745686 (Eur J Med Chem, 2016) come the findings set out here.

The source made the active and inactive calls. The rule behind the calls is not given here. Some results are limits rather than exact numbers.

The target of series [1] is T1, P2Y purinoceptor 1 (Homo sapiens, UniProt P47900). As to the kind of experiment: Antagonist activity at human platelet P2Y1 receptor assessed as inhibition of ADP-induced increase in cytosolic calcium level by FLUO-4 staining based flow cytometric analysis. It counts as functional. A digest of the protocol: (§1)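 Stimulus was extracellular Ca2+ uptake on 1 μM test compound (P2X1, scaled to 20 μM β,γ-CH2-ATP as 100%, selective P2Y1 inhibitor control), or 3 μM ADP (P2Y1 antagonism; omitted for agonism).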
T1 sequence (P47900 whole entry): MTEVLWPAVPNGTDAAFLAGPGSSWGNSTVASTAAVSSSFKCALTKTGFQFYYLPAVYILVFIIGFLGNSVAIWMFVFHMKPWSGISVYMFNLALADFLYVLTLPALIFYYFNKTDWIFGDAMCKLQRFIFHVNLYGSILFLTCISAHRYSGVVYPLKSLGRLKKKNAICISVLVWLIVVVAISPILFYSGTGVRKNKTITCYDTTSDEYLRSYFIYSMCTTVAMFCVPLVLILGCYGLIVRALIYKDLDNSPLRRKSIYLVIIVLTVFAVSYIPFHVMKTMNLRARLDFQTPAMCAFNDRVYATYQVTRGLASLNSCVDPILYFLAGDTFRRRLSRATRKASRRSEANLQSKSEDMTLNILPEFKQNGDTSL

For series [2], the target named is T2, P2X purinoceptor 1 (Homo sapiens) (UniProt P51575).
T2 sequence (whole entry): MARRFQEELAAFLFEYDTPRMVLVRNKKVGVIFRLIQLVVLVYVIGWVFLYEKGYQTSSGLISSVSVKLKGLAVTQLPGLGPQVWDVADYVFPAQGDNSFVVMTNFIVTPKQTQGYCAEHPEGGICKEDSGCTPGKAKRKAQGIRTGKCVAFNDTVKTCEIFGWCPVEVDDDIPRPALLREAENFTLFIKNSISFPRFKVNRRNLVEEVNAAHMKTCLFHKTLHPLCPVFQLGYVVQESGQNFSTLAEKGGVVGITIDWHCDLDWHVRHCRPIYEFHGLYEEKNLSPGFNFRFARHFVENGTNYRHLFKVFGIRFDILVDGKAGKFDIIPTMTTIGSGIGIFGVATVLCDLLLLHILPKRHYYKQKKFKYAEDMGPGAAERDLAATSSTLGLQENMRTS
As to the kind of experiment: Agonist activity at human platelet P2X1 receptor assessed as increase in cytosolic calcium level at 1 uM by […] staining based flow cytometric analysis relative to beta,gamma-CH2-ATP. A digest of the protocol:
as §1
For orientation: Flow cytometry measures light scatter and fluorescence of single cells or particles in a stream.

Series [3] concerns the target T3, P2Y purinoceptor 12 (Homo sapiens, UniProt Q9H244). As to the kind of experiment: Agonist activity at human platelet P2Y12 receptor assessed as decrease in intra-platelet phosphorylated VASP by flow cytometric analysis.
The target of series [4] is T3, P2Y purinoceptor 12. Kind of series: Antagonist activity at human platelet P2Y12 receptor assessed as inhibition of ADP-mediated decrease in intra-platelet phosphorylated VASP by flow cytometric analysis.
Series [5] deals with Platelet. As to the kind of experiment: Anti-aggregatory activity in human platelet rich plasma assessed as inhibition of ADP-induced platelet shape change. Type of series: functional, cell-free.
In series [6] the target is T1, P2Y purinoceptor 1. Kind of series: Agonist activity at human platelet P2Y1 receptor assessed as increase in cytosolic calcium level by FLUO-4 staining based flow cytometric analysis. Type of series: functional. Summed up:
as §1

Series [7] has as its system Plasma. Kind of series: Metabolic stability in human plasma assessed as first order elimination rate constant at 50 uM measured at 1 to 4 hrs. It counts as ADME, cell-free.
The test system of series [8] is Plasma. Kind of series: Metabolic stability in rat plasma assessed as first order elimination rate constant at 50 uM measured at 1 to 4 hrs. It counts as ADME, cell-free.
The nature of series [9]: Anti-aggregatory activity in human platelet rich plasma assessed as inhibition of ADP-induced platelet aggregation by optical aggregometry. It counts as functional, cell-free.
Series [10] concerns Plasma. Kind of series: Half life in rat plasma at 50 uM measured at 1 to 4 hrs. It counts as ADME, cell-free.
For series [11], the system named is Plasma. As to the kind of experiment: Half life in human plasma at 50 uM measured at 1 to 4 hrs. Type of series: ADME, cell-free.

T3 sequence (Q9H244 whole entry): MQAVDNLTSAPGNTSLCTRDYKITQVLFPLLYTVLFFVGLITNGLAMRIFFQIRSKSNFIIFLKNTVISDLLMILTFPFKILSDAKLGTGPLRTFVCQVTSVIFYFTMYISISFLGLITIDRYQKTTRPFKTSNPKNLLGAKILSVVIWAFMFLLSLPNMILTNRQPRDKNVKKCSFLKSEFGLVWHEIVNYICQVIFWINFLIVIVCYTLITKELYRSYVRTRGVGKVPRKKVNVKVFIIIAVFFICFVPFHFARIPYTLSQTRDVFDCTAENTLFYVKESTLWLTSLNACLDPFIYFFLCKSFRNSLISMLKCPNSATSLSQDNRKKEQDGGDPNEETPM

For the molecule `CNc1ncnc2c1ncn2[C@H]1C[C@H](OP(=O)(O)O)[C@@H](COP(=O)(O)O)O1`, in series [1], the IC50 – broadly, the midpoint of a concentration-inhibition curve – came to 2250 nM.

For the molecule `CSc1nc(N)c2ncn([C@@H]3O[C@H](COP(=O)(O)OP(=O)(O)OP(=O)(O)OP(=O)(O)OC[C@H]4O[C@@H](n5cnc6c(N)nc(SC)nc65)[C@H](O)[C@@H]4O)[C@@H](O)[C@H]3O)c2n1`, the Activity in series [2] came to 48%. Moreover, the outcome in [3] and in series [6] was inactive. The half-inhibitory concentration (IC50) in series [4] was 1400 nM; in series [1] it was 4900 nM. In addition, the inhibition entry in series [5] is “Active”.

Consider `CSc1nc(N)c2ncn([C@@H]3O[C@H](COP(=O)(O)OP(=O)(O)C(Cl)P(=O)(O)OP(=O)(O)OC[C@H]4O[C@@H](n5cnc6c(N)nc(SC)nc65)[C@H](O)[C@@H]4O)[C@@H](O)[C@H]3O)c2n1` (stereo partly drawn), for which the outcome in series [3] and in [6] was inactive. The IC50 was found to be 310 nM in series [4] and 29000 nM in [1]. The inhibition result in series [5] is “Active”.

Take `CNc1nc(SC)nc2c1ncn2[C@@H]1O[C@H](COP(=O)(S)OP(=O)(O)C(Cl)P(=O)(O)OP(=O)(S)OC[C@H]2O[C@@H](n3cnc4c(NC)nc(SC)nc43)[C@H](O)[C@@H]2O)[C@@H](O)[C@H]1O` (stereo partly drawn): in [2], the Activity turned out to be 92%. The result in [3] and in series [6] was inactive. In addition, the half-maximal inhibitory concentration (IC50) in [4] was found to be 730 nM; in series [1] it was 360 nM. In [5], the inhibition entry was “Active”.

As to `CCCSc1nc(N)c2ncn([C@@H]3O[C@H](COP(=O)(S)OP(=O)(O)C(Cl)P(=O)(O)OP(=O)(S)OC[C@H]4O[C@@H](n5cnc6c(N)nc(SCCC)nc65)[C@H](O)[C@@H]4O)[C@@H](O)[C@H]3O)c2n1` (mixture of isomers), the Activity in [2] worked out at 31%. Moreover, the result in [3] and in series [6] was inactive. In addition, the half-maximal inhibitory concentration (IC50) in series [4] was 1020 nM; in series [1], 6300 nM. In addition, the inhibition entry in series [5] is “Active”.

As to `CNc1ncnc2c1ncn2[C@@H]1O[C@H](COP(=O)(S)OP(=O)(O)C(Cl)P(=O)(O)OP(=O)(S)OC[C@H]2O[C@@H](n3cnc4c(NC)ncnc43)[C@H](O)[C@@H]2O)[C@@H](O)[C@H]1O` (mixture of isomers), the Activity in series [2] was determined as 0.31%. Also, the result in series [3] and in series [6] was inactive. Also, the 50% inhibitory concentration (IC50) in series [4] is greater than 200000 nM; in series [1] it was 1970 nM. In addition, in series [5], the inhibition result is “Active”.

Consider `CCCCCSc1nc(N)c2ncn([C@@H]3O[C@H](COP(=O)(S)OP(=O)(O)C(Cl)P(=O)(O)OP(=O)(S)OC[C@H]4O[C@@H](n5cnc6c(N)nc(SCCCCC)nc65)[C@H](O)[C@@H]4O)[C@@H](O)[C@H]3O)c2n1` (mixture of isomers), for which the Activity in series [2] was determined as 4.7%. Moreover, the outcome in series [3] and in [6] was inactive. Also, the IC50 in series [4] came out at 3100 nM; in series [1] it was 4210 nM. Besides, in [5], the inhibition result is “Active”.

As to `Nc1nc(SCCC(F)(F)F)nc2c1ncn2[C@@H]1O[C@H](COP(=O)(S)OP(=O)(O)C(Cl)P(=O)(O)OP(=O)(S)OC[C@H]2O[C@@H](n3cnc4c(N)nc(SCCC(F)(F)F)nc43)[C@H](O)[C@@H]2O)[C@@H](O)[C@H]1O` (mixture of isomers), the Activity in [2] was determined as 4.7%. Further, the outcome in series [3] and in series [6] was inactive. The concentration for half-maximal inhibition (IC50) in [4] amounted to 210 nM; in [1], 5200 nM. Further, in series [5], the inhibition entry was “Active”.

`CSc1nc(N)c2ncn([C@@H]3O[C@H](COP(=O)(S)OP(=O)(O)C(Cl)(Cl)P(=O)(O)OP(=O)(S)OC[C@H]4O[C@@H](n5cnc6c(N)nc(SC)nc65)[C@H](O)[C@@H]4O)[C@@H](O)[C@H]3O)c2n1` (mixture of isomers): the Activity in series [2] came to 3.3%. Moreover, the result in series [3] and in [6] was inactive. The values for the half-maximal inhibitory concentration (IC50) in series [4] and in [1] were 1120 nM and 1020 nM, respectively. Also, the inhibition result in [5] is “Active”.

For the molecule `CCCNc1ncnc2c1ncn2[C@@H]1O[C@H](COP(=O)(S)OP(=O)(O)C(Cl)P(=O)(O)OP(=O)(S)OC[C@H]2O[C@@H](n3cnc4c(NCCC)ncnc43)[C@H](O)[C@@H]2O)[C@@H](O)[C@H]1O` (mixture of isomers), the Activity in series [2] is -0.01%. Also, the result in series [3] and in series [6] was inactive. Besides, the figures for the IC50 in series [4] and in series [1] were 156000 nM and 8800 nM, respectively. Besides, in series [5], the inhibition result was “Active”.

`Nc1nc(Cl)nc2c1ncn2[C@@H]1O[C@H](COP(=O)(S)OP(=O)(O)C(Cl)P(=O)(O)OP(=O)(S)OC[C@H]2O[C@@H](n3cnc4c(N)nc(Cl)nc43)[C@H](O)[C@@H]2O)[C@@H](O)[C@H]1O` (mixture of isomers): the Activity in series [2] was 0.07%. The outcome in series [3] and in [6] was inactive. Also, the IC50 came out at 9300 nM in series [4] and 7370 nM in series [1]. Further, the inhibition result in series [5] was “Active”.

For `CSc1nc(N)c2ncn([C@@H]3O[C@H](COP(=O)(S)OP(=O)(O)OP(=O)(O)OP(=O)(S)OC[C@H]4O[C@@H](n5cnc6c(N)nc(SC)nc65)[C@H](O)[C@@H]4O)[C@@H](O)[C@H]3O)c2n1` (mixture of isomers), the Activity in series [2] turned out to be 3%. In addition, the outcome in [3] and in series [6] was inactive. Besides, the half-maximal inhibitory concentration (IC50) came out at 2400 nM in series [4] and 160 nM in [1]. The inhibition entry in [5] was “Active”.

Turning to `Nc1nc(I)nc2c1ncn2[C@@H]1O[C@H](COP(=O)(S)OP(=O)(O)C(Cl)P(=O)(O)OP(=O)(S)OC[C@H]2O[C@@H](n3cnc4c(N)nc(I)nc43)[C@H](O)[C@@H]2O)[C@@H](O)[C@H]1O` (mixture of isomers), in series [2], the Activity is 0.69%. For the same molecule, the result in series [3] and in series [6] was inactive. For the same molecule, the concentration for half-maximal inhibition (IC50) is 1350 nM in series [4] and 2650 nM in series [1]. The inhibition result in [5] was “Active”.

Take `Nc1ncnc2c1ncn2[C@@H]1O[C@H](COP(=O)(S)OP(=O)(O)C(Cl)P(=O)(O)OP(=O)(S)OC[C@H]2O[C@@H](n3cnc4c(N)ncnc43)[C@H](O)[C@@H]2O)[C@@H](O)[C@H]1O` (mixture of isomers): in series [1], the IC50 is 10200 nM.

As for `CSc1nc(N)c2ncn([C@@H]3O[C@H](COP(=O)([S-])OP(=O)([O-])C(Cl)P(=O)([O-])OP(=O)([S-])OC[C@H]4O[C@@H](n5cnc6c(N)nc(SC)nc65)[C@H](O)[C@@H]4O)[C@@H](O)[C@H]3O)c2n1.[Na+].[Na+].[Na+].[Na+]` (single isomer, unassigned; diastereomer 1), the results for the Kel in series [7] and in [8] were 0.00976 h⁻¹ and 0.0069 h⁻¹, respectively. Moreover, the IC50 in series [9] was determined as 76 nM. In addition, the results for the t1/2 in series [10] and in [11] were 100.5 h and 71 h, respectively.

As to `CSc1nc(N)c2ncn([C@@H]3O[C@H](COP(=O)([S-])OP(=O)([O-])C(Cl)P(=O)([O-])OP(=O)([S-])OC[C@H]4O[C@@H](n5cnc6c(N)nc(SC)nc65)[C@H](O)[C@@H]4O)[C@@H](O)[C@H]3O)c2n1.[Na+].[Na+].[Na+].[Na+]` (single isomer, unassigned; diastereomer 2), the Kel in series [7] is 0.0171 h⁻¹; in [8] it was 0.137 h⁻¹. Also, the IC50 in series [9] came to 83 nM. Moreover, the t1/2 in series [10] was 5.06 h; in [11] it was 40.6 h.

For `CSc1nc(N)c2ncn([C@@H]3O[C@H](COP(=O)([S-])OP(=O)([O-])C(Cl)P(=O)([O-])OP(=O)([S-])OC[C@H]4O[C@@H](n5cnc6c(N)nc(SC)nc65)[C@H](O)[C@@H]4O)[C@@H](O)[C@H]3O)c2n1.[Na+].[Na+].[Na+].[Na+]` (single isomer, unassigned; diastereomer 3), the Kel in series [7] came to 0.0217 h⁻¹; in [8] it was 0.128 h⁻¹. Also, in [9], the IC50 amounted to 64 nM. Moreover, the t1/2 was 5.4 h in series [10] and 31.9 h in series [11].

Take `CSc1nc(N)c2ncn([C@@H]3O[C@H](COP(=O)([S-])OP(=O)([O-])C(Cl)P(=O)([O-])OP(=O)([S-])OC[C@H]4O[C@@H](n5cnc6c(N)nc(SC)nc65)[C@H](O)[C@@H]4O)[C@@H](O)[C@H]3O)c2n1.[Na+].[Na+].[Na+].[Na+]` (single isomer, unassigned; diastereomer 4): the Kel in series [7] turned out to be 0.0424 h⁻¹; in series [8], 0.508 h⁻¹. In series [9], the 50% inhibitory concentration (IC50) was 110 nM. Moreover, the t1/2 in [10] is 1.37 h; in series [11] it was 16.4 h.
